Assay results from PubChem BioAssay AID652260 (The Scripps Research Institute Molecular Screening Center, 2013).
Among all 3,500 compounds or so, about 1,000 (29%) were called active.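 The calls were made as follows: active = activation above its plate's cutoff, the mean activation of tested wells plus 3 SD (cut at about 7.9% in these data); inactive = the rest.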 The list is a sample of the results.

Test: BRM-dependent MMTV reporter reactivation – cell-based, luminescence, triplicate, confirmation (AID 652260)
Details: MG213 cells, MMTV-luciferase with dexamethasone, overnight, at 9.1 µM, stronger effect = higher value, DMSO wells 0%, reference activator 100%, MG213 cells expressing E1A, Rb sequestered
Procedure, shortened: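 Assay system: MG213 MMTV-luciferase reporter cells; Quantity: 600 cells in each well; Incubation: compound exposure 24 h at 37 °C after 1-day dexamethasone priming; Read-out basis: % activation relative to DMSO and positive-control wells; Measured by: OneGlo luminescence, 15 min room-temperature incubation; Benchmarks: DMSO wells as low control, reference activator compound as high.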

activation, active:
CCN(CC)C(=O)c1sc2nc(-c3ccccc3)ccc2c1N 9.6%, CCc1cc2c(=O)c(-c3ccon3)c(N)oc2cc1OC 14%, COc1ccc(/C=C/C(=O)Nc2ccc(C34CC5CC(CC(O)(C5)C3)C4)cc2)cc1OC 15.3%, O=C(NCC1CCCO1)c1cc2c(s1)CCCC2 (stereo not drawn) 11%, Cc1ccc(C(=O)CSc2ccccc2C(=O)O)cc1 16.1%, COc1ccc(N=C(C)c2sc3ccccc3c2O)cc1 9.34%, COc1ccc(-c2cc3ncccc3cn2)cc1 8.92%, C=C1C(=O)[C@]23C[C@H]1CCC2[C@@]1(C)C(C[C@@H]3O)[C@](C)(C(=O)O)CC[C@@H]1O (stereo partly drawn) 28.4%, CCc1ccc(NC2Nc3cc(C)nn3S2)cc1 (stereo not drawn) 8.74%, O=C(CCCc1ccccc1)NCc1ccccc1 8.8%, O=C(Nc1ccc2c(c1)CCC2)c1ccc(Br)s1 10.8%, Cc1cccc(-n2c(O)c(C=Nc3ccccc3N)c(=O)[nH]c2=O)c1 11.1%, COc1ccc(C(=O)Nc2ccc3c(c2)OCO3)cc1OC 7.86%, CC(C)(C)c1ccc(NC(=O)NCc2ccco2)cc1 14.5%, CC(=O)Nc1ccc(Nc2c3ccccc3nc3ccccc23)cc1 43%, Cc1cc(C)c2nc3nc(C)cc(C)c3c(N)c2c1 60%, Cc1ccc(O)c(CNc2nc3ccccc3n2C)c1 9.22%, COCn1c(COc2ccccc2)nc2ccccc21 8.62%, O=C(O)c1cccc(N=NN2CCCCCC2)c1 12.5%, Oc1cccc2ccc(/C=C/c3ccc(Br)s3)nc12 12.9%, NS(=O)(=O)c1ccccc1NC(=O)c1c(O)c2ccccc2[nH]c1=O 12.1%, CCc1c(C)c2ccc(OC3CCCCC3=O)cc2oc1=O (stereo not drawn) 12.2%, CCC(=O)Nc1ccc2nn(-c3ccc(F)cc3)nc2c1 11.7%, O=c1c2c(nc3n1CCCCC3)sc1c(O)cccc12 15.2%, Cc1cc(C)n2nc(CNS(=O)(=O)c3c(F)c(F)c(F)c(F)c3F)nc2n1 19.1%, COc1cccc(C(=O)Nc2cc3c(cc2Br)OCCCO3)c1 9.25%, COc1ccccc1OCC(=O)O/N=C(\N)c1ccccn1 10.6%, CN(C)S(=O)(=O)c1ccc2oc(SCC(=O)Nc3ccccc3F)nc2c1 7.95%, COc1ccc(CC2c3cc(OC)c(OC)cc3CC[N+]2(C)CCC(=O)OCCCCCOC(=O)CC[N+]2(C)CCc3cc(OC)c(OC)cc3C2Cc2ccc(OC)c(OC)c2)cc1OC (stereo not drawn) 8.77%, Cc1cc(C)c2nc(NC(=O)C3CCCO3)sc2c1 (stereo not drawn) 9.52%, CN(C)C(=S)N=c1ssc(=S)n1Cc1ccco1 15.4%

activation, inactive:
O=C(Nc1cccc([N+](=O)[O-])c1)N1CCc2ccccc2C1 5.56%, CN(C)c1nc(=Nc2cccc(Cl)c2)ss1 -15.3%, Cc1ccc(S(=O)(=O)NC(C)C(=O)NCc2ccc(Cl)cc2)cc1 (stereo not drawn) -3.9%, O=C(Nc1ccc(NC(=O)c2cccs2)cn1)c1ccco1 2.8%, CN(C)C(CNC(=O)c1ccc(OCc2cn3ccccc3n2)cc1)c1ccco1 (stereo not drawn) 2.21%, Cc1nc(-c2nnc(SCC(=O)Nc3cc(C(F)(F)F)cc(C(F)(F)F)c3)n2C)cs1 -3.07%, CCCn1c(=O)c2ccccc2n2c(SCC(=O)/C(C#N)=C(\C)N)nnc12 3.09%, O=C(Cn1ncc(N2CCCC2)c(Br)c1=O)c1ccc(Cl)cc1 3.52%, Cc1cc(-n2cnc(-c3cn(C)nc3C)n2)no1 3.17%, CCCSC(=S)NC1CCS(=O)(=O)C1 (stereo not drawn) -0.53%, CC1CCCCN1C(=S)NCc1ccccc1 (stereo not drawn) 0.99%, Cc1n[nH]c(=O)nc1N/N=C/c1cccs1 3.07%, CCC(C)N(C)C1CCN(C(=S)Nc2ccc(OC)cc2)CC1 (stereo not drawn) 1.96%, CC1(C(=O)NS(=O)(=O)C2CC2)CCCN(C(=O)CSc2ccccc2)C1 (stereo not drawn) 1.21%, CC(C)C[C@H]1CNC(=O)C(=O)N1C[C@H]1CCCN1C[C@H](Cc1ccc(O)cc1)N1C[C@H](CC(C)C)N(CC2CCCCCC2)C(=O)C1=O -0.79%, Cc1nnc(NC(=O)Cn2c(=O)sc3ccccc32)s1 -3.31%, COc1ccc(S(=O)(=O)NC(C)C(=O)N2CCCCCC2)cc1 (stereo not drawn) -2.64%, O=C1/C(=C\c2ccc([N+](=O)[O-])cc2)CS(=O)(=O)C/C1=C/c1ccc([N+](=O)[O-])cc1 -15.7%, O=C(c1cc(-c2ccc(O)cc2)on1)N1CCOCC1 7.73%, Cc1ccc(NC(=O)C(=O)NCc2ccco2)c(C)c1 0.78%, CCOC(=O)C(C)n1cnc2c(nnn2-c2cccc(OC)c2)c1=O (stereo not drawn) 4.29%, Cc1cc(C(=O)NNC(=S)Nc2ccccc2C)cs1 3.37%, Cc1ccc(S(=O)(=O)c2c[nH]c3ccc(Cl)cc3c2=O)cc1 0.08%, CC(=O)c1sc(NC(=O)c2ccc(C)cc2)nc1C 6.35%, CN(C)CCNC(=O)c1cccc(-c2cnc3c(NC=O)cc(-c4cccc(C(F)(F)F)c4)cn23)c1 -12.7%, Cc1ccc(C(=O)NNC(=O)c2cccs2)cc1 1.93%, COc1ccc2nc(/N=C(\N)NC(=O)Nc3ccccc3)nc(C)c2c1 2.85%, O=C(Nc1nnc(CCc2ccccc2)s1)C1CCCO1 (stereo not drawn) 1.02%, Cn1cc(/C=C/C(=O)N2CCCC(C(=O)c3ccc(C(F)(F)F)cc3)C2)cn1 (stereo not drawn) 1.67%, CCOc1cc(NC(=S)NCCCOC)c(OCC)cc1NC(=O)c1ccco1 -1.02%, O=C1Cc2cc(S(=O)(=O)Nc3cccc(F)c3)ccc2N1 0.74%, CCOc1cccc2c1OC1(CCCCC1)N1N=C(c3cccnc3)CC21 (stereo not drawn) 2.8%, Cc1ccc(-c2c(C)n([O-])c3c([n+]2=O)CCC3)cc1 6.67%, CCc1ccc[n+](-c2nc([O-])sc2C=O)c1 -1.34%, Fc1ccc(/C=N/Nc2nc(-c3cccnc3)nc3ccccc23)cc1 4.27%, Cc1ccc(Nc2nc(Cl)c(C=O)s2)cc1 -3.27%, Cc1cc2oc3ccc(NCCC4CCCN4C)cc3c(=O)c2cc1C (stereo not drawn) 5.48%, O=C(O)c1ccc(COc2c(F)c(F)cc(F)c2F)o1 -2.71%, Cc1ccc(-c2nc3ccc(Cl)cn3c2Cc2ccccc2)cc1 3.06%, CC(=O)c1ccc(NC(=O)c2sc3nc4n(c(=O)c3c2C)CCCCC4)cc1 -0.4%, Cc1ccc(C(=O)Nc2nc3ccc(Cl)cc3s2)o1 3.69%, COc1ccc(-c2csc(Cc3nc(O)cs3)n2)cc1 -15.4%, Cc1ccc(-c2nc3ccc(Br)cn3c2Cc2ccccc2C(F)(F)F)cc1 0.37%, COc1ccc(/C(N)=N/OC(=O)Oc2ccccc2)cc1 -2.89%, CC(C)CCNC(=O)c1ccc2c(Cl)c3c(nc2c1)CCC3 2.09%, COC(=O)Cc1nnn2c1[C@H](C)[C@H](c1ccccc1[N+](=O)[O-])OCC2 0.13%, O=C(C1CCC1)N1CCN(S(=O)(=O)c2ccc([N+](=O)[O-])cc2)CC1 0.04%, Fc1ccc(CNc2nc3ccccc3n3nnnc23)cc1 1.53%, COCC1CCN(C(=O)C2CCC(=O)N(Cc3cccc(C(F)(F)F)c3)C2)CC1 (stereo not drawn) 2.05%, COc1ccc2ccccc2c1CNCc1ccccn1 0.73%, COc1cccc(OCCOc2cccc(/C=N/n3cnnc3)c2)c1 3.85%, COc1ccc(Cn2c(C)c(C)c(C#N)c2NC(=O)Nc2ccc(F)cc2)cc1 4.61%, Cc1ccc(N/C=C/C(=O)c2ccccc2)cc1C 0.64%, Cc1cc(-c2n[nH]c(=S)n2/N=C/C(Br)=C/c2ccccc2)n[nH]1 2.39%, O=C(Nc1ccc2nccnc2c1)c1ccco1 5.96%, CCN(CC)CCNC(=O)c1ccc(NC(=O)c2cc(-c3ccncc3)nc3ccccc23)cc1 5.3%, N#Cc1ccccc1NC(=O)c1cccc(COc2ccc(Cl)cc2Cl)c1 4.05%, CCCOc1ccc(-c2nc(N)n[nH]2)cc1 4.15%, Cc1cc(O)c(NC(=O)c2ccc(C)c([N+](=O)[O-])c2)cc1C 5.6%, CC(=O)c1sc(N/N=C\c2ccc(C)cc2)nc1C 6.84%, COc1ccc(C)cc1S(=O)(=O)N(CC(=O)Nc1cccc([N+](=O)[O-])c1)c1ccc(C)cc1 0.21%, CC1CCCCC1NC(=O)CN1CCC(O)(c2ccc3c(c2)OCO3)CC1 (stereo not drawn) -0.84%, CCCn1nc(C(=O)Nc2ccc3nc(C)sc3c2)c2ccccc2c1=O -0.9%, CC(C)c1ccc(NC(=S)NC2CC3C=CC2C3)cc1 (stereo not drawn) 6.89%, CC(=O)Oc1ccc(C(=O)Nc2nccs2)cc1 6.25%, COc1ccc(NC(=O)c2sccc2SCC#N)cc1 0.37%, COC(=O)C1C(=O)c2c([nH]c(C(=O)OCCSC)c2C)CC1C (stereo not drawn) 6.36%
